# Data taken from article PMC7495282 (British Journal of Clinical Pharmacology, 2020).
# Read-outs that look alike come from different tables or passages of the source.
# What was measured:
# [1] = Study 1 safety and tolerability; assay type: in vivo, healthy Japanese subjects; conditions: for Blood creatine phosphokinase increased, TEAE / Eosinophil count increased, TEAE / Rash, TEAE: n = 20
# In short: (§1)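 Healthy Japanese males, 20–45 y. Safety was assessed from adverse events, laboratory tests, vital signs (BP, pulse rate, body temperature) and 12-lead ECG. Adverse events were coded by MedDRA/J (versions 19.0 and 19.1) System Organ Class and Preferred Term. Safety set was all consenting subjects given at least 1 dose of any study drug.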
# [2] = Study 1: single-dose esaxerenone pharmacokinetics alone and with itraconazole; assay type: in vivo, healthy Japanese subjects
# In short: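 Healthy Japanese males, 20–45 y, BMI 18.5–<25 kg m−2. Oral 2.5 mg tablet with 200 mL water, fasted (≥10 h before, 4 h after), on Day 1. CYP3A inhibitor 200 mg twice on Day 8, then once daily Days 9–16. Day 13 co-dose given fasted. Plasma sampled predose to 96 h, extracted by SPE, assayed by LC–MS/MS. Noncompartmental PK; GLSM ratios with 90% CI.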
# [3] = cited from earlier work
# [4] = test system: mineralocorticoid receptor (MR); conditions: in vitro, cited from earlier work
# [5] = test system: CYP3A4; conditions: human liver microsomes and human CYP expression system; cited from earlier work
# [6] = esaxerenone 20 mg; ref unpublished data on file, Daiichi Sankyo Co., Ltd.; cited from earlier work
# [7] = test system: P‐glycoprotein (P‐gp); conditions: in vitro; cited from earlier work
# [8] = test system: breast cancer resistance protein; conditions: in vitro; cited from earlier work
# [9] = assay type: in vivo, healthy Japanese subjects
# In short: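 Healthy Japanese males, 20–45 y. Oral 5 mg, fasted, Day 1. CYP3A inducer 600 mg orally once daily before breakfast for 9 days from Day 8; Day 13 dose given fasted 2 h after inducer. Plasma taken predose to 96 h (1700 g, 10 min, 4 °C; stored ≤−20 °C). Parent and metabolites M1, M4, M11 by SPE–LC–MS/MS. Noncompartmental analysis; GLSM ratios, 90% CI.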
# [10] = test system: CYP3A5; conditions: human liver microsomes and human CYP expression system; cited from earlier work
# [11] = Study 2 safety and tolerability; assay type: in vivo, healthy Japanese subjects
# In short: as §1
# [12] = cited from earlier work; remark: listed apart in the source
# [13] = cited from earlier work; remark: listed apart in the source
# [14] = in the presence of ketoconazole; cited from earlier work
# [15] = test system: human MR; conditions: read-out: half-maximal inhibitory concentration for the transcriptional activity of human MR; in vitro; cited from earlier work
# [16] = Study 1, esaxerenone 2.5 mg + itraconazole
# [17] = Study 1, esaxerenone 2.5 mg alone
# [18] = (esaxerenone + itraconazole)/(esaxerenone alone), 2.5 mg
# [19] = esaxerenone 2.5 mg + itraconazole, n = 20
# [20] = esaxerenone 2.5 mg single oral dose + itraconazole 200 mg, n = 20
# [21] = esaxerenone 2.5 mg single oral dose, alone, n = 20
# [22] = esaxerenone 2.5 mg, alone, n = 20
# [23] = (esaxerenone + rifampicin)/(esaxerenone alone), 5 mg
# [24] = coadministration with rifampicin vs esaxerenone alone
# [25] = esaxerenone 5 mg + rifampicin, n = 11
# [26] = esaxerenone 5 mg single oral dose + rifampicin 600 mg once daily, n = 11
# [27] = esaxerenone 5 mg single oral dose, alone, n = 11
# [28] = esaxerenone 5 mg, alone, n = 11
# [29] = Study 2, esaxerenone 5 mg + rifampicin, n = 11
# [30] = Study 2, esaxerenone 5 mg alone, n = 12
compound,measurement,setting,value
Cc1c(C(=O)Nc2ccc(S(C)(=O)=O)cc2)cn(CCO)c1-c1ccccc1C(F)(F)F [Esaxerenone],serious AEs,[1]; Study 1,No serious AEs
same,"Blood creatine phosphokinase increased, TEAE",[1]; [16],0 number of subjects (%)
same,"Eosinophil count increased, TEAE",[1]; [16],0 number of subjects (%)
same,"Rash, TEAE",[1]; [16],0 number of subjects (%)
same,"Blood creatine phosphokinase increased, TEAE",[1]; [17],1 (5.0) number of subjects (%)
same,"Eosinophil count increased, TEAE",[1]; [17],0 number of subjects (%)
same,"Rash, TEAE",[1]; [17],0 number of subjects (%)
same,subjects reporting TEAEs,"[1]; Study 1, whole study",1 subject
same,safety and tolerability (in words),[1]; administered concomitantly with itraconazole,safe and well tolerated
same,AUCinf GLSM ratio (90% CI),[2]; [18],"1.53 (1.45, 1.62)"
same,Cmax GLSM ratio (90% CI),[2]; [18],"1.13 (1.05, 1.20)"
same,AUCinf GLSM ratio (90% CI),"[2]; (esaxerenone + itraconazole)/(esaxerenone alone), 2.5 mg, listed as esaxerenone",1.53 (1.45–1.62)
same,increase in esaxerenone Cmax,[2]; coadministration of itraconazole vs esaxerenone alone,12.6%
same,"AUCinf, GLSM",[2]; [19],976 ng·h/mL
same,"Cmax, GLSM",[2]; [19],41.0 ng/mL
same,"AUCinf, arithmetic mean (SD)",[2]; [20],996 (219) ng h mL^−1
same,"CL/F, arithmetic mean (SD)",[2]; [20],2.61 (0.477) L h^−1
same,"Cmax, arithmetic mean (SD)",[2]; [20],41.7 (8.46) ng mL^−1
same,"t1/2, arithmetic mean (SD)",[2]; [20],25.9 (4.21) h
same,"tmax, median (range)",[2]; [20],2.00 (1.00–4.00) h
same,"AUCinf, arithmetic mean (SD)",[2]; [21],648 (121) ng h mL^−1
same,"CL/F, arithmetic mean (SD)",[2]; [21],3.98 (0.696) L h^−1
same,"t1/2, arithmetic mean (SD)",[2]; [21],20.7 (3.96) h
same,"tmax, median (range)",[2]; [21],2.25 (1.50–4.00) h
same,"Cmax, arithmetic mean (SD)","[2]; esaxerenone 2.5 mg single oral dose, alone, n = 20, plasma",36.7 (5.36) ng mL^−1
same,"AUCinf, GLSM",[2]; [22],637 ng·h/mL
same,"Cmax, GLSM",[2]; [22],36.4 ng/mL
same,tolerability,[3]; both dosages (2.5 and 5 mg d^−1),well tolerated
same,clinical efficacy vs eplerenone 50 mg d^−1,"[3]; esaxerenone 2.5 mg d^−1, essential hypertension",noninferior
same,clinical efficacy of 5 mg d^−1 dosage vs 2.5 mg d^−1 dosage,[3]; essential hypertension,superior
same,MR affinity relative to eplerenone,[4]; fold greater than eplerenone,4 fold
same,MR affinity relative to spironolactone,[4]; fold greater than spironolactone,76 fold
same,involvement of CYP3A4 in oxidative metabolism,[5],involved in the oxidative metabolism
same,"mean plasma concentrations, Japanese vs Caucasian subjects",[6],similar
same,substrate of P-glycoprotein,[7],substrate
same,substrate of breast cancer resistance protein,[8],substrate
same,AUCinf GLSM ratio (90% CI),[9]; [23],"0.312 (0.297, 0.328)"
same,Cmax GLSM ratio (90% CI),[9]; [23],"0.659 (0.599, 0.724)"
same,decrease in esaxerenone Cmax,[9]; [24],34.1%
same,fold reduction of esaxerenone AUCinf,[9]; [24],approximately 0.3 fold
same,"AUCinf, GLSM",[9]; [25],350 ng·h/mL
same,"Cmax, GLSM",[9]; [25],47.2 ng/mL
same,"AUCinf, arithmetic mean (SD)",[9]; [26],351 (24.8) ng h mL^−1
same,"CL/F, arithmetic mean (SD)",[9]; [26],14.3 (1.01) L h^−1
same,"Cmax, arithmetic mean (SD)",[9]; [26],47.6 (6.22) ng mL^−1
same,"t1/2, arithmetic mean (SD)",[9]; [26],8.63 (1.67) h
same,"tmax, median (range)",[9]; [26],2.50 (1.00–4.00) h
same,"AUCinf, arithmetic mean (SD)",[9]; [27],1130 (150) ng h mL^−1
same,"CL/F, arithmetic mean (SD)",[9]; [27],4.50 (0.634) L h^−1
same,"t1/2, arithmetic mean (SD)",[9]; [27],16.6 (2.38) h
same,"tmax, median (range)",[9]; [27],2.50 (1.50–3.50) h
same,"Cmax, arithmetic mean (SD)","[9]; esaxerenone 5 mg single oral dose, alone, n = 11, plasma",72.4 (10.1) ng mL^−1
same,"AUCinf, GLSM",[9]; [28],1121 ng·h/mL
same,"Cmax, GLSM",[9]; [28],71.7 ng/mL
same,involvement of CYP3A5 in oxidative metabolism,[10],involved in the oxidative metabolism
same,serious AEs,[11]; Study 2,No serious AEs
same,"Blood creatine phosphokinase increased, TEAE",[11]; [29],0 number of subjects (%)
same,"Eosinophil count increased, TEAE",[11]; [29],1 (9.1) number of subjects (%)
same,"Rash, TEAE",[11]; [29],0 number of subjects (%)
same,"Blood creatine phosphokinase increased, TEAE",[11]; [30],0 number of subjects (%)
same,"Eosinophil count increased, TEAE",[11]; [30],0 number of subjects (%)
same,"Rash, TEAE",[11]; [30],1 (8.3) number of subjects (%)
same,subjects reporting TEAEs,"[11]; Study 2, whole study",2 subjects
same,safety and tolerability (in words),[11]; administered concomitantly with rifampicin,safe and well tolerated
same,absolute bioavailability,[12],approximately 90%
same,proportion of unchanged drug excreted in faeces,[13]; 14C-labelled esaxerenone,18.7%
same,proportion of unchanged drug excreted in urine,[13]; 14C-labelled esaxerenone,1.6%
same,overall excretion rate of oxidised metabolites,[13]; metabolite profiles in faeces and urine,about 30 % of the total dose
COC(=O)[C@@H]1CC2=CC(=O)CC[C@]2(C)[C@@]23O[C@@H]2C[C@@]2(C)[C@@H](CC[C@@]24CCC(=O)O4)[C@H]13 [eplerenone],increase in eplerenone exposure,[14],5 fold
same,IC50,[15],0.97 µM
